The nature of data set [1]: Plasma concentration in Sprague-Dawley rat at 5 mg/kg, po after 4 hrs by LC-MS/MS analysis. It is filed as ADME, organism-based. More on the design: dose 5 mg/kg, route oral. In outline:
(§1)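 Male Sprague-Dawley rats fitted with jugular catheters, fed, three per compound, dosed orally at 5 mg/kg. Vehicle was 1% CMC/0.2% Tween80 in water, or 80% PEG 400/20% pH 2 30 mM citric acid, depending on compound. Serial heparinized blood taken at 1, 2, 4 and 6 h. Plasma proteins precipitated with acetonitrile; compound quantified by LC/MS/MS in MRM mode.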

Data set [2] in a line: Plasma concentration in Sprague-Dawley rat at 5 mg/kg, po after 1 hr by LC-MS/MS analysis. It is filed as ADME, organism-based. More on the design: dose 5 mg/kg, route oral. The method in brief:
as §1

A short description of data set [3]: Plasma concentration in Sprague-Dawley rat at 5 mg/kg, po after 2 hrs by LC-MS/MS analysis. In kind it is ADME, organism-based. More on the design: dose 5 mg/kg, route oral. The method in brief: as §1
Data set [4] can be described thus: Aqueous solubility at pH 7.4. In kind it is physicochemical.

`CS(=O)(=O)c1ccc(C(CCNC(=O)c2ccc(C#N)cc2)c2ccc(F)cc2)cc1` (stereo not given) showed a concentration at 4 h in data set [1] of 3600 nM.
In turn, `O=C(NCCC(c1ccc(F)cc1)c1ccc(F)cc1)c1ccc(OCC(F)(F)F)nc1` came in with a concentration at 1 h in data set [2] of 300 nM. The concentration at 4 h in data set [1] came out at 100 nM. In data set [3], this molecule gave a concentration at 2 h of 200 nM. Further, the solubility (as a rule, the dissolved amount per volume that the medium holds) in data set [4] is below 0.1 µg/mL.

The record behind these values is ChEMBL document CHEMBL1153540, “Structure-based optimization of arylamides as inhibitors of soluble epoxide hydrolase” (J Med Chem, 2009).
